Laboratory results as given in the EternaBench riboswitch data.

Test system: MS2 coat protein
Test: apparent Kd, MS2 coat protein; higher = weaker binding; RNA-MaP array; FMN 200 µM where present
In short: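 Apparent Kd: the median of filtered binding-curve fits from single clusters. Designs were transcribed on Illumina sequencing-chip clusters by stalled E. coli RNA polymerase and titrated with SNAP-549-labelled MS2 coat protein from 0.7 or 1.5 nM, doubling to 3 µM, in 100 mM Tris-HCl pH 7.5, 80 mM KCl, 4 mM MgCl2, BSA, DTT, yeast tRNA and Tween-20. Each series ran without and then with constant ligand, and green signal was normalised to red-channel RNA signal and control-cluster median Fmax.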

[1] = designed as: ON switch for flavin mononucleotide, no ligand
[2] = ligand present: flavin mononucleotide, designed as: ON switch for flavin mononucleotide
[3] = designed as: OFF switch for flavin mononucleotide, no ligand
[4] = ligand present: flavin mononucleotide, designed as: OFF switch for flavin mononucleotide

## GGUACUAUCACAGGAUAUGCUUUCCUUUGGGAAGCAGAAGGGUGUAACAUGAGGAUCACCCAUGUGGUGCCCGGGCGUGAGCCC
[1]
  apparent Kd: 51.7 nM
[2]
  apparent Kd: 14.8 nM

## AGAUAACAUGUAGGAUAUCGAGGCCUGAGGCCUCGAGAAGGACAUGAGGAUCACCCAUGUAGUUGUACUAUGGGAUCACGCACU
[3]
  apparent Kd: 620 nM
[4]
  apparent Kd: 186 nM

## UGGUCAUGAUCAGGAUAUUAACAUGGGCUACAUUGAGAAGGGAUAGUGAGAUACGAACUGAACGACAUGAGGAUCACCCAUGUA
[1]
  apparent Kd: 59.7 nM
[2]
  apparent Kd: 44 nM

## ACCGCUCGAGGAUAUACAUGAGGAUCACCCAUGUAACCCAGAAGCAAGGCCUCAGGAUGUAGAAGGCGACGCAA
[3]
  apparent Kd: 14 nM
[4]
  apparent Kd: 14.2 nM

## GGAUAGGUCAGAGGAUAUACGUGCUAGAGAUACUAGCAAAAUUUCCUCACAUGAGGAUCACCCAUGUAGAAGGCUGUCCUAUCG
[3]
  apparent Kd: 12.4 nM
[4]
  apparent Kd: 278 nM

## AAAUUUUGUCAAGGAUAUGUAUAAAAGAUAAGAAAACAUGAGGAUCACCCAUGUAUAUGGUGGGAACAGAAGGUGAAUAAGUAA
[3]
  apparent Kd: 185 nM
[4]
  apparent Kd: 158 nM

## AGGAGGUGAGGAUAUGCUGCUCGUCACUUGCGUGAUGAGUAGCAGAAGGCACAUGAGGAUCACCCAUGUAAAGA
[3]
  apparent Kd: 117 nM
[4]
  apparent Kd: 105 nM

## CGAGCUGCUGUGAGGAUAUACCUAUGGAUGCGUGGGUAGAAGGCACAUGAGGAUCACCCAUGUCCUGCAGCUCG
[3]
  apparent Kd: 42.1 nM
[4]
  apparent Kd: 241 nM

## UCCUUGUCCUGAGGAUAUCCGUGGUUACCUAAAGGAGAAGGCAGGACAUGAGGAUCACCCAUGUACCCAGAAAACGUGCAGAGU
[3]
  apparent Kd: 234 nM
[4]
  apparent Kd: 126 nM

## AUAGGGACCUCGCAAUGUUUACAUGAGGAUCACCCAUGUAAGAGAAGGGUCCAGUCAUCUCCUGGAUAGGAUAUCUUACCGUUA
[3]
  apparent Kd: 5.21 nM
[4]
  apparent Kd: 6.44 nM

## GGCGGAGACGUUAACAUGAGGAUCACCCAUGUCGAAGGAGAUGAGGAUAUCGUAUACGAUGUAUAUGAGAAGGCAUGGUCUGCC
[1]
  apparent Kd: 32.8 nM
[2]
  apparent Kd: 11.3 nM

## GUGAAACAUGAGGAUCACCCAUGUGAGGAUAUGUUUUAGUACUGCAGACAGUACAUCUAUAGAAGGCACAAUGG
[3]
  apparent Kd: 38.9 nM
[4]
  apparent Kd: 70.7 nM

## GCCGAAAGUGUGAGGAUAUACCUAUGGAUACAUAGGUAGAAGGCACAUGAGGAUCACCCAUGUUCCUAAACGGC
[3]
  apparent Kd: 80.2 nM
[4]
  apparent Kd: 421 nM

## GAAAACGCAGAGGAUAUUUCAGAUCCUAGCUGCAAAGAAGGCUGCACAUGAGGAUCACCCAUGUGGUCCUGAAG
[3]
  apparent Kd: 65.1 nM
[4]
  apparent Kd: 155 nM

## GGAAAGCAAGGAUAUGCAAACAAACAAACAAACAAAAGGGAACAUGAGGAUCACCCAUGUAGAAGGUGCAAACA
[3]
  apparent Kd: 40.8 nM
[4]
  apparent Kd: 32.5 nM

## UGUCAUAAAUAGAAGGGUAGUUGGGUUUUACAUGAGGAUCACCCAUGUAUUAUAGGAUAUGUGUAAAGUUAUUAUUAAAGUAAA
[3]
  apparent Kd: 39.2 nM
[4]
  apparent Kd: 34.5 nM

## UCACGGGACUAAGGAUAUACAUGAACUAUUAUUGUAGAAGGUAGAAUGUUAGCUUAUACACUAAACAUGAGGAUCACCCAUGUA
[3]
  apparent Kd: 36.5 nM
[4]
  apparent Kd: 32.8 nM

## GUUCUUCCUGUGAGGAUAUCCAUGUGUCGGUUUGUGGAGAAGGUACAUGAGGAUCACCCAUGUCACCCGCGUUU
[3]
  apparent Kd: 14.8 nM
[4]
  apparent Kd: 16.3 nM

## UUGGACGUCGUAGGAUAUGUAGGAUACUCCUACAUGAGGAUCACCCAUGUUGACAUGGAGGACGGACAGAAGGACGGUGUCCAU
[1]
  apparent Kd: 60.5 nM
[2]
  apparent Kd: 5.72 nM

## AUUUCGUUAUCAGGAUAUGGACAGGCCUGUCCGUAUUGAGACAGUAACAUGAGGAUCACCCAUGUCCAGAAGGGAUCGAAGUAU
[3]
  apparent Kd: 57 nM
[4]
  apparent Kd: 46.7 nM

## UGUAUGGACAGAGGAUAUACAGAUAGGAUCUACUAUCAAACAAUCCUGACAUGAGGAUCACCCAUGUAGAAGGCUGUCCAUACU
[3]
  apparent Kd: 23.8 nM
[4]
  apparent Kd: 91.4 nM

## AAAACUGGAGGAUAUACAUGAGGAUCACCCAUGUGUGGGUAUACUGUGUCGGCGUCAGGUAGAAGGCCACAAAA
[3]
  apparent Kd: 108 nM
[4]
  apparent Kd: 88.7 nM

## UGGACUGGGCAGAAGGGACAUGAGGAUCACCCAUGUCUUGGGCUACUUCAGUCAGGAUAUGCCCAAUAAAUAUCCGUGCAUCAA
[3]
  apparent Kd: 13.3 nM
[4]
  apparent Kd: 67.1 nM

## UAGCUUGACGCAGGAUAUCCAAGGCUGAAAUGAGGAGAAGGGCGCCAAACAUGAGGAUCACCCAUGUAUUAUGCAGGGUCCUCG
[3]
  apparent Kd: 302 nM
[4]
  apparent Kd: 152 nM

## AUGGUGUGAUAGGAUAUUGCUGGGUCAACCUUUUAAGAAGGGUCUACAUGAGGAUCACCCAUGUGGGUGUCCCU
[3]
  apparent Kd: 65.3 nM
[4]
  apparent Kd: 60.2 nM

## GGAUCCAACACAGGAUAUGCUGGACUUUGUCCAGCAGAAGGGUGAAGAACAUGAGGAUCACCCAUGUGGAUCCAUAUAUUUUAU
[1]
  apparent Kd: 262 nM
[2]
  apparent Kd: 16.5 nM

## AAGCUCGUGUGAGGAUAUGCCGCCGUUUCGGCUGCAGAAGGUGCUACGUUACAUGAGGAUCACCCAUGUCUCUGUUGUUUCGUA
[1]
  apparent Kd: 42.6 nM
[2]
  apparent Kd: 49.7 nM

## GUUCUUCCUGUGAGGAUAUCCAUGUGUCGGUGUGUGGAGAAGGUACAUGAGGAUCACCCAUGUCACCCGCGUUU
[3]
  apparent Kd: 20.8 nM
[4]
  apparent Kd: 22.2 nM

## AGAGUGUGAGGAUAUAUGGUGCAGAUGAAGGGAUAGAAGGAGUAGAAGGUACAUGAGGAUCACCCAUGUUAGGA
[3]
  apparent Kd: 27.4 nM
[4]
  apparent Kd: 21.7 nM

## AGGUCGGGAUAAGGGCAUUCGACUCAGGAUAUGGGAGGUUUACAUGAGGAUCACCCAUGUUUCACCCAGAAGGGAGUUCAAACU
[1]
  apparent Kd: 7.59 nM
[2]
  apparent Kd: 5.84 nM

## CGUAGGAUCCAGAAGGCAUGAACAUGAGGAUCACCCAUGUCAAUAGACAUGAGGAUAUGGAUCCUACGAAAAGUGCGAAAGCAC
[1]
  apparent Kd: 31.8 nM
[2]
  apparent Kd: 5.94 nM

## GGAUAGGACAGAGGAUAUACGUGCUAGAGAUACUAGCAAGAUUUCCUCACAUGAGGAUCACCCAUGUAGAAGGCUGUCCUAUCG
[3]
  apparent Kd: 13.2 nM
[4]
  apparent Kd: 348 nM

## CGCAAGUCAGGAUAUUCGACAGGUAAAUCAGUGGAUCAGAAGGAGAAGGGACAUGAGGAUCACCCAUGUAAGUA
[3]
  apparent Kd: 49.7 nM
[4]
  apparent Kd: 29.4 nM

## GUGCACAUUCGAGGAUAUCGGAGAGAGAUCCUUCGAGAAGGCGAUUCAUGAUGUAUUAUCCUGGACAUGAGGAUCACCCAUGUG
[1]
  apparent Kd: 579 nM
[2]
  apparent Kd: 288 nM

## AUACAUGAGGAUCACCCAUGUAAUUAAUUAACUAGUAAGAUCUAGGAUAUCAGCUCGAUUAGAGCUGAGAAGGAGAUCACAUGU
[1]
  apparent Kd: 34.7 nM
[2]
  apparent Kd: 16.9 nM

## AAGAUGUUAGGAUAUCGAAGGUUGUGGCAGGCGGGAAUUUGCGAGAAGGAACAUGAGGAUCACCCAUGUGAAAU
[3]
  apparent Kd: 22.3 nM
[4]
  apparent Kd: 21.8 nM

## UUAUUUUUACAGAAGGUUUAAUAAUAUGUAUGAGAAGGAUAUGUAACAUGAGGAUCACCCAUGUUUUGUCUAUAUGAGGAUCAU
[3]
  apparent Kd: 8.2 nM
[4]
  apparent Kd: 7.9 nM

## AACCAACAUGAGGAUCACCCAUGUUCUCAGACGUUUAGGUCACAGGAUAUUCGUGCUUGUGGGACGGAGAAGGGUGCCUCGCUG
[1]
  apparent Kd: 92.7 nM
[2]
  apparent Kd: 125 nM

## AUCUCAGGACGAGGAUAUCAAUACAUGAGGAUCACCCAUGUAUGACUACUGUGAUCCUUUAAGGCUGAGAAGGCGUCCCAAAUG
[3]
  apparent Kd: 20.2 nM
[4]
  apparent Kd: 60.8 nM

## AAAGUGUCAGGAUAUACAUGAGGAUCACCCAUGUAUCUUUUUGAUCGUAGGGUGCACCGUAGAAGGGACACUCC
[3]
  apparent Kd: 27.4 nM
[4]
  apparent Kd: 37.1 nM

## UUAAUUAAUUAGAAGGCAUGUCAUAAGACAUGAGGAUCACCCAUGUAGUUAAGGCGAAAGCCGCAUGAGGAUAUAUAAAUAUAU
[1]
  apparent Kd: 552 nM
[2]
  apparent Kd: 319 nM

## AAAUGAUGAGGAUAUACAUGAGGAUCACCCAUGUGUAAAAAUAAAUACACAAAAGAAAGUAGAAGGCAUCAAAA
[3]
  apparent Kd: 31.6 nM
[4]
  apparent Kd: 124 nM

## GUAAGCGACCAGAAGGGUGACAUGAGGAUCACCCAUGUAGAUGUGUUCCCGCUUGGGAACCGUCCACAGGAUAUGGUUGGCUAU
[1]
  apparent Kd: 35.3 nM
[2]
  apparent Kd: 18 nM

## UGUCUAUAUGAAGGAUAUCUAAGCAUAAACCGUAGAGAAGGUCAAUAGUACAUGAGGAUCACCCAUGUUGGGAUUGAUGGGUUU
[3]
  apparent Kd: 25.3 nM
[4]
  apparent Kd: 38.6 nM

## CAGCGAUAGCUGAACAAUCUAUCUGAGGAUAUCAUGAAUAAACAUGAGGAUCACCCAUGUAAAUAUGAGAAGGCAGAUAGAUUG
[1]
  apparent Kd: 4.82 nM
[2]
  apparent Kd: 4.78 nM

## UUUUAACAUGAGGAUCACCCAUGUGAGGAUAUCGAAAUUUAUAUUAAUAUUAUUAUUACGAGAAGGCACAUUUU
[3]
  apparent Kd: 71.9 nM
[4]
  apparent Kd: 91.1 nM

## AGAGAGAGACAGAAGGGCAAGCUCGAUUGCGGAGAAAGCGAUCGAGCUUGCAGGAUAUGUUGAACAUGAGGAUCACCCAUGUCA
[1]
  apparent Kd: 7.49 nM
[2]
  apparent Kd: 7.62 nM

## AUUAUGACCGAGUUAUAGUUCCUAACAUGAGGAUCACCCAUGUAGGAUAUCAGCACGAUAAGUGCUGAGAAGGACAUCUCGGUC
[3]
  apparent Kd: 13.3 nM
[4]
  apparent Kd: 13.9 nM
